Out of some 360,000 compounds screened, about 1,400 (0.39%) were called active.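 Rule for the calls: active = pattern-corrected inhibition above about 35%, with an unprinted fluorescence ratio check between 0.5 and 1.5 (limit read from the data, passing the limit was not always enough); inactive = the rest.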 What follows is part of a selection rich in actives, with near analogues and random picks from the rest.

In this experiment the target is COP9 signalosome complex subunit 5 (Homo sapiens) (UniProt Q92905). Briefly: inhibitors of CSN-mediated cullin deneddylation, primary screen, biochemical, fluorescence polarization, uHTS (AID 651999).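 Note: 0% = enzyme with substrate and 100% = substrate without enzyme.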 Conditions: Purified CSN, SCF-Nedd8-OG deneddylation, at 12.5 µM, hits give high values. In outline: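 Assay system: purified human Csn5 enzyme expressed in HEK293T cells; Input: 0.24 nM Csn5 enzyme, final concentration; Reagent: 10 nM SCFSkp2-Nedd8OG; Compound dosing: 12.5 µM single point; Times: reaction 90 min, room temperature; Technique: fluorescence polarization readout.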
Chain of COP9 signalosome complex subunit 5 (Homo sapiens) (Q92905 whole entry, looked up, one chain of several): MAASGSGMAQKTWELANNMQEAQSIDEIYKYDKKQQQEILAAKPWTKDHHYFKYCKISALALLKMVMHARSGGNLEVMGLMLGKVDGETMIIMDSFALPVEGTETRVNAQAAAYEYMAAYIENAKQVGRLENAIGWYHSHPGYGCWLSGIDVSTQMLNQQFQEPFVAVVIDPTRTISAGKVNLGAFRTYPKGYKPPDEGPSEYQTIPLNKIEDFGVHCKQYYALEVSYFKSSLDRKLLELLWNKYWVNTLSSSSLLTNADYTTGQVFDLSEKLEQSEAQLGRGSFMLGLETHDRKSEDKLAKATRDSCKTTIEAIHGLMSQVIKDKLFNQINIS
On the technique in general: In fluorescence polarisation assays a small probe gives low polarisation when free and higher when bound to something large.
As to `Nc1c(-c2ccc(F)cc2)cnc2ncnn12`, the inhibition was 2.66% (inactive).
For `O=C(O)c1ccccc1NC(=S)NC(NC(=O)c1ccccc1[N+](=O)[O-])C(Cl)(Cl)Cl` (stereo unspecified) the value was 0.72% (inactive); for `COc1ccc(C2COC(=O)C2=N)c(NC(=O)c2ccccc2)c1` (stereo unspecified), -4.82% (inactive).
For `O=C(Nc1ccncc1)c1cc(-c2ccccn2)nc2ccc(Br)cc12` the value was 51.3% (active).
For `O=C1CC(c2c(F)cccc2Cl)C(n2cncn2)C(O)=C1C1NCCc2ccccc21` (stereo unspecified) the value was -3.94% (inactive); for `CCSc1nc(C)c(CCOc2cccc(C)c2)c(=O)[nH]1`, -18.6% (inactive); for `O=C(CC1Oc2ccccc2NC1=O)NCCCN1CCN(Cc2ccccc2)CC1` (stereo unspecified), -8.5% (inactive).
`COC(=O)N/N=C/c1c[n+]([O-])c2ccccc2[n+]1[O-]`: the inhibition is -7.07% (inactive).
For `CCOc1ccc(-n2c(SCC(=O)Nc3ccc(OC)cc3)nc3sc4c(c3c2=O)CCN(C)C4)cc1`, the inhibition was 102% (active).
The same measure for `COc1ccc(N2CCN(C(=O)CNS(=O)(=O)c3ccc(C)c(C)c3)CC2)cc1`: -4.8% (inactive); for `COc1cccc(C(O)c2ncc(-c3ccc4ccccc4c3)[nH]2)c1` (stereo unspecified): -4.1% (inactive).
For `CC(C)N1CCC(NC(=O)Nc2ccccc2)CC1` the value was -2.66% (inactive).
The same measure for `Cc1cccc(N(C)C(=O)CN2C(=O)COc3ccc(S(=O)(=O)N4CCCCCC4)cc32)c1`: -4.61% (inactive); for `Cc1ccc(-c2ccc(CN3C(C)C(=O)N(Cc4cn(CCC5OCCCO5)nn4)CCS3(=O)=O)cc2)cc1` (stereo unspecified): 0.07% (inactive).
For the compound `COc1ccc(C2=Nc3ccccc3NC(=O)C2N(C(=O)c2cc3ccccc3[nH]2)c2ccccc2)cc1` (stereo unspecified), the inhibition is 1.01% (inactive).
On to `COc1cc(/C=C(\C#N)c2nc3ccccc3[nH]2)ccc1O`, for which the inhibition was 73.3% (active).
For `COc1cccc(NC(=O)CN(C)C(=O)c2ccccc2CCc2ccccc2)c1` the value was 4.75% (inactive); for `CNS(=O)(=O)c1ccc(N2CCCC2=O)c([N+](=O)[O-])c1`, -1.32% (inactive).
For `Cc1cc(C)c(S(=O)(=O)NCC(c2ccc3c(c2)OCO3)N2CCOCC2)c(C)c1` (stereo unspecified) the value was 4.99% (inactive); for `CC(C)C1CC2=C(C(=O)OC(C)(C)O2)C(c2ccc(F)cc2)O1` (stereo unspecified), 2.3% (inactive); for `OC[C@@H]1CN(Cc2cccs2)C[C@H](n2cnc3c(Nc4ccccc4)ncnc32)O1`, 1.6% (inactive).
For `CS(=O)(=O)c1ccc2c(c1)SC1=NC(=O)/C(=C/c3ccco3)C(=N)N12` the value was 58.8% (active); for `C[C@H](CO)N1C[C@H](C)[C@@H](CN(C)C(=O)c2cnccn2)Oc2ncc(Br)cc2C1=O`, -0.87% (inactive).
On to `O=C(Nc1ccc(N2CCN(C(=O)c3cccs3)CC2)cc1)c1cccnc1Cl`, for which the inhibition was -0.71% (inactive).
For `COc1ccc(-n2nnc3c(=O)n(CC(=O)N4CCC(Cc5ccccc5)CC4)cnc32)cc1` the value was -0.9% (inactive).
As to `CC(Oc1ccccc1)C(=O)Nc1oc(-c2ccco2)c(-c2ccco2)c1C#N` (stereo unspecified), the inhibition is 38.5% (active).
For `O=C(COc1ccc2c(C(F)(F)F)cc(=O)oc2c1)Nc1ccc2c(c1)OCCO2` the value was 187% (active); for `C/C(=N\NC(N)=S)c1cccnc1`, -5.1% (inactive).
The same measure for `O=C(COC(=O)c1cc(=O)[nH]c2ccccc12)Nc1nc(-c2cccc(Br)c2)cs1`: 3.39% (inactive); for `COc1ccccc1NC(=O)CCSc1nnc(-c2ccc(O)cc2)o1`: -8.49% (inactive).
The same measure for `C=CCC1=C/C(=C\c2c(N)n3nc(CC(=O)N4CCOCC4)sc3nc2=O)C=C(OC)C1=O`: 72.5% (active).
`COc1cc(N2CCCC2)c(OC)cc1/C=C(/C#N)c1cccc(Br)c1`: the inhibition was 40.3% (active).
For `Cc1cc2nc(-c3ccc(F)cc3)c(Cc3ccsc3)n2c(C)c1Br` the value was -4.07% (inactive); for `O=C(NCCCO)/C(=C\C=C\c1ccccc1)NC(=O)c1ccccc1Cl`, -3.06% (inactive).
The same measure for `CCCC/C=C/c1cccc2nncn12`: -1.69% (inactive); for `O=C(NCc1cccs1)c1ccc(Br)o1`: -0.05% (inactive); for `Cc1ccc([C@H]2C[C@H](O)[C@@H](n3cc(COC(=O)c4ccccc4)nn3)CN2CC2CCCCC2)cc1`: -1.77% (inactive).
The same measure for `O=C(O)CC/C(=N\NC(=O)c1ccc(F)cc1)c1ccc(Br)cc1`: 51.7% (active); for `O=C(C1CCN(C2CCN(Cc3ccc4cc(F)ccc4n3)CC2)CC1)N1CCCC1`: 1% (inactive); for `CC1O[C@H](OC2C(COC3OC(CO)C(O)[C@H](O)C3O)OC(OC3CC[C@]4(C)C(CC[C@@]5(C)[C@@H]4C=C[C@]46OC[C@@]7(CCC(C)(C)C[C@H]74)C(O)C[C@@]56C)C3(C)C)C(O)C2O)C(O)C(O)C1O` (stereo partly specified): -2.09% (inactive).
As to `Cn1c(=O)[nH]c2c(c(C(=O)O)nn2C)c1=O`, the inhibition is -1.75% (inactive).

Usually inhibition stands for the relative decrease from the control value, in per cent.

(Values after PubChem BioAssay AID651999 (Sanford-Burnham Center for Chemical Genomics, 2013).)
